# Screening results as filed in PubChem.
# bIAP act = intestinal alkaline phosphatase (bovine) activation; purified bovine IAP, CDP-star luminescence, 30 min; stronger effect = higher value; fold of DMSO-control signal, blank-subtracted; hit rate 0.17% among 200,000; activation factor at 20 µM;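 active = activation factor of 2 or more at 20 µM, a signal rise over negative controls twice the positive control's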
# mIAP block = blocks mouse intestinal alkaline phosphatase; hit rate 0.2% among 330,000; inhibition, % at 10 µM; purified mouse IAP, CDP-Star luminescence, 30 min;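 active = inhibition of at least 40% at 10 µM in the primary screen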;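 note: plate controls were DMSO with enzyme for no effect and no enzyme wells for full effect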
# hIAP inh = human IAP inhibition; P09923; purified IAP, CDP-Star luminescence, 30 min; inhibition, % at 10 µM; hit rate 0.12% among 330,000;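 active = inhibition reaching a set limit with compound at 10 µM in the primary screen, cut at about 35% in these data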;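 note: plate controls were DMSO wells with enzyme for no effect and no-enzyme buffer wells for full effect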
# Target sequence (P09923 whole entry, looked up): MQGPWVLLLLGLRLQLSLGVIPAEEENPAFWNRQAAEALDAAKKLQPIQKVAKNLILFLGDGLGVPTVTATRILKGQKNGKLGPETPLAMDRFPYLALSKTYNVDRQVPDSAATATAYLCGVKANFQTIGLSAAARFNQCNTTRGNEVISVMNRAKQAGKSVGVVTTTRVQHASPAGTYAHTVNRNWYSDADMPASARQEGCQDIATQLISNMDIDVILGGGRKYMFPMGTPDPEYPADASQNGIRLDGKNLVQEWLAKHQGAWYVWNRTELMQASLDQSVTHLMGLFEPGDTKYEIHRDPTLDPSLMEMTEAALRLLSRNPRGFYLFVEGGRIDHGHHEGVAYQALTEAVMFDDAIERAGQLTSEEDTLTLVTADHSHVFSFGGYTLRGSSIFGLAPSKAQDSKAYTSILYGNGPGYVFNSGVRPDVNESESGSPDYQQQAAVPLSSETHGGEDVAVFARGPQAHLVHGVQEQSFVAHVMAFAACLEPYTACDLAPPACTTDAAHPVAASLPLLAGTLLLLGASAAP
# hIAP act = human IAP activation. purified human IAP, CDP-Star luminescence, 30 min; stronger effect = higher value; 1 = vehicle-only enzyme, 0 = enzyme-free background. activation factor at 10 µM. hit rate 0.16% among 330,000. AID 2524;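 active = activation factor of the enzyme at least 2-fold when tested at 20 µM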
# mIAP activ = increases mouse intestinal alkaline phosphatase activity | muIAP, CDP-Star luminescence, 30 min; stronger effect = higher value; 1 = vehicle-only enzyme signal, 0 = enzyme-free wells | hit rate 0.24% among 330,000 | activation factor at 10 µM;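 active = activation factor of at least 2 at 20 µM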
#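 Assay system: mouse IAP enzyme; reagent: chemiluminescent substrate CDP-Star; dosing: test compounds delivered from DMSO solution; schedule: 30 min at room temperature; measured by: luminescence from enzymatic CDP-Star hydrolysis; controls: DMSO-only wells and no-enzyme negative control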
# bIAP inhibitor = intestinal alkaline phosphatase (bovine) inhibition; purified bovine IAP, CDP-star luminescence, 30 min; inhibition, % at 20 µM; 190,000 tested, under 10 active; AID 1019;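 active = over 50% inhibition of intestinal alkaline phosphatase at 20 µM in the single-dose screen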
#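 Assay system: bovine IAP enzyme; medium: DEA buffer 100 mM, pH 9.8, with MgCl2 1.0 mM, ZnCl2 0.02 mM; doses: 20 µM single dose; incubation: enzyme reaction for 30 min at room temperature; detection: CDP-star luminescence signal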
# An asterisk follows results filed as active; i = inactive; nt = no result given. Sampled rows, rich in hits. Any-hit rate of the full collection: about 0.77%.
SMILES,bIAP act,mIAP block,hIAP inh,hIAP act,mIAP activ,bIAP inhibitor
O=C1S/C(=C\C=C\c2ccco2)C(=O)N1c1ccccc1,1,76*,27,0.73,0.24,3
S=c1[nH]nc(-c2ccccc2)n1/N=C/C=C/c1ccco1,0.9,53*,-7,1.1,0.47,6
O=C(COc1ccc(Cl)cc1Br)NC(=O)NCc1ccccc1,6.5*,-5,11,0.89,1,i
CCCOC1(NC(=O)c2ccccc2)C(C)=CC(=O)C=C1C,1,-1,-21,1.2,1,-4
Cc1cc(/C=N/n2cnnc2)c(C)n1-c1ccc(OCc2ccc(Cl)cc2Cl)cc1,2.5*,-18,-23,1.2,1.2,-148
CCCCCC(=O)N/N=C/c1ccc([N+](=O)[O-])o1,0.9,23,-20,1.2,0.77,8
CCCCCCc1ccc(N2C[C@H](CCCCC)[C@@H](CC(=O)NCc3ccc(OC)cc3)C2=O)cc1,nt,-126,5,0.95,2.3*,nt
Cc1onc(-c2ccccc2Cl)c1C(=O)OCC(=O)N1CCCCC1,nt,4,-6,1.1,0.96,nt
CCc1ccc(C(=O)NNC(=O)c2n[nH]c(=O)c3ccccc23)cc1,nt,12,-67,1.7,0.89,nt
Ic1ccc(N2CCN(Cc3c[nH]c4ncccc34)CC2)cc1,nt,4,0,1,0.96,nt
N#CC1=C(S)N(c2ccccc2)C(c2ccc(-c3cc(Cl)ccc3Cl)o2)NC1=O (configuration not stated),2*,16,5,0.95,0.83,-101
COc1cccc(C=NCCCN=Cc2cccc(OC)c2O)c1O,nt,1,-49,1.5,0.99,nt
O=S(=O)(Nc1ccc2c(c1)OCCO2)c1cccs1,0.9,-9,5,0.95,1.1,9
COc1cc(C2c3c(-c4cc(Cl)c(C)cc4O)n[nH]c3C(=O)N2Cc2cccnc2)ccc1O (configuration not stated),1,6,-82,1.8,0.94,-4
CC(=O)Nc1ccc(-c2csc(-c3cccnc3)n2)cc1,nt,2,-35,1.3,0.98,nt
S=C(NCC1CCCCC1)Nc1ccc(Oc2ccccc2)cc1,1.2,-226,5,0.95,3.3*,-18
COc1ccc(CN(CC2CCC(C(=O)O)CC2)C(=S)Nc2cccc(C)c2)cc1 (configuration not stated),2.4*,2,7,0.93,0.97,-140
Cc1cccc(/C(N)=N/OC(=O)c2cccc3ccccc23)c1,nt,7,40*,0.6,0.93,nt
Cc1ccccc1CN1CCN(c2ccc(S(=O)(=O)N3CCCC3)cn2)CC1,nt,-14,0,1,1.1,nt
CSc1nnc(-c2ccccc2)c(-c2ccccc2)n1,nt,-5,-19,1.2,1,nt
COc1ccc(C(C)NC(=S)NC2CCCC2)cc1OC (configuration not stated),0.9,-10,-4,1,1.1,10
COc1cccc(NC(=O)Nc2ccc(Cc3ccncc3)cc2)c1,1,-357,-31,1.3,4.6*,4
Cc1ccc(C(C)NC(=S)NCc2ccc(F)cc2)c(C)c1 (configuration not stated),nt,-114,-36,1.4,2.1*,nt
COc1cccc(NC(=O)Nc2ccncc2)c1,1.1,7,-21,1.2,0.93,-6
Cc1ccccc1-c1ccc(C(=O)Nc2cccc(F)c2)o1,3.5*,-1,-3,1,1,-246
SMILES,bIAP act,mIAP block,hIAP inh,hIAP act,mIAP activ,bIAP inhibitor
O=S(=O)(c1ccc(N2CCC(c3ccc(Cl)cc3)=N2)cc1)N(CCO)CCO,2.7*,-120,-6,1.1,2.2*,-168
COc1ccc(S(=O)(=O)Nc2cc(Sc3ncn[nH]3)c(O)cc2C)cc1,nt,36,-4,1,0.64,nt
CCc1ccc(C(C(=O)NCc2ccc(OC)cc2)N(CCOC)C(=O)Cc2cccs2)cc1 (configuration not stated),1.2,-25,5,0.95,1.3,-19
COc1cccc(C2CN(c3ccc(F)cc3F)N=C2c2cccs2)c1OC (configuration not stated),0.9,-104,-3,1,2*,10
COc1cccc(NC(=O)CSc2ccc3nnc(-c4ccccn4)n3n2)c1,nt,-7,-2,1,1.1,nt
N#CCc1ccc(NC(=O)Nc2cccc(Cl)c2)cc1,0.9,-176,-39,1.4,2.8*,7
